Data set [1] relates to Pseudomonas aeruginosa. Put plainly: Potentiation of rifampicin-induced antibacterial activity against MDR/XDR Pseudomonas aeruginosa isolate PA262-101856 harboring GyrA T83I mutant assessed as fold reduction in rifampicin MIC at 7.5 uM incubated for 18 hrs by broth microdilution method. The data set is classed as functional. The method in brief:
(§1)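 CLSI broth microdilution. Overnight cultures were set to 0.5 McFarland in saline, diluted 1:50 in Mueller-Hinton broth to a final 5 × 10^5 CFU/mL, and incubated 18 h at 37 °C against 2-fold antibiotic dilutions. A fixed adjuvant level was present throughout. MIC = lowest concentration with no visible turbidity, confirmed at 590 nm. Potentiation = fold drop in antibiotic MIC versus antibiotic alone.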

The test system of data set [2] is Klebsiella pneumoniae. The data set can be described thus: Potentiation of rifampicin-induced antibacterial activity against Klebsiella pneumoniae 116381 assessed as fold reduction in rifampicin MIC at 7.5 uM incubated for 18 hrs by broth dilution method. The data set is classed as functional. Summed up: (§2)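 Antibiotic MIC determined by CLSI broth microdilution (MHB, 5 × 10^5 CFU/mL, 18 h, 37 °C), once alone and once with a fixed concentration of the adjuvant. Potentiation is the ratio of the antibiotic MIC alone to its MIC in the presence of the adjuvant.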

Data set [3] has as its system Acinetobacter baumannii. Put plainly: Synergistic antibacterial activity against multidrug-resistant Acinetobacter baumannii AB027 assessed as fractional inhibitory concentration index in presence of rifampicin incubated for 18 hrs by broth dilution method. The data set is classed as functional.
The test system of data set [4] is Pseudomonas aeruginosa. Put plainly: Potentiation of minocycline-induced antibacterial activity against wild type Pseudomonas aeruginosa PAO1 assessed as fold reduction in minocycline MIC at 7.5 uM incubated for 18 hrs by broth microdilution method. The data set is classed as functional. The method in brief:
as §2

Data set [5] relates to Pseudomonas aeruginosa. Put plainly: Potentiation of minocycline-induced antimicrobial activity against MDR/XDR Pseudomonas aeruginosa isolate 91433 devoid of GyrA Thr83Ile mutant assessed as minocycline MIC80 incubated for 18 hrs by broth microdilution method (reference value: 32 microg/ml). Type of data set: functional. Conditions: isolate 91433, 18 h.
In data set [6] the test system is Klebsiella pneumoniae. The data set can be described thus: Potentiation of minocycline-induced antibacterial activity against Klebsiella pneumoniae 116381 assessed as fold reduction in minocycline MIC at 7.5 uM incubated for 18 hrs by broth dilution method. The data set is classed as functional. The method in brief:
as §2

Data set [7] concerns Acinetobacter baumannii. Put plainly: Synergistic antibacterial activity against multidrug-resistant Acinetobacter baumannii AB031 assessed as fractional inhibitory concentration index in presence of minocycline incubated for 18 hrs by broth dilution method. Type of data set: functional.
Data set [8] relates to Acinetobacter baumannii. Put plainly: Synergistic antibacterial activity against multidrug-resistant Acinetobacter baumannii AB027 assessed as fractional inhibitory concentration index in presence of minocycline incubated for 18 hrs by broth dilution method. Type of data set: functional.
Data set [9] concerns Pseudomonas aeruginosa. Put plainly: Potentiation of minocycline-induced antimicrobial activity against MDR/XDR Pseudomonas aeruginosa isolate PA264-104354 harboring GyrA Thr83Ile mutant assessed as minocycline MIC80 incubated for 18 hrs by broth microdilution method (reference value: 32 microg/ml). Type of data set: functional. The note with it: isolate PA264-104354, 18 h.

Another data set concerns Enterobacter cloacae. Put plainly: Potentiation of rifampicin-induced antibacterial activity against Enterobacter cloacae 117029 assessed as fold reduction in rifampicin MIC at 7.5 uM incubated for 18 hrs by broth dilution method. The data set is classed as functional. The method in brief:
as §2

The nature of data set [10]: Hemolytic activity against porcine erythrocytes assessed as hemoglobin release at 512 ug/ml incubated for 1 hr by spectrophotometric analysis relative to control. Type of data set: ADME, cell-based, Sus scrofa, Erythrocyte. The note with it: pig, read-out: Activity. Summed up: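 Porcine erythrocytes were washed three times in PBS and used at 3 × 10^8 cells/mL final. Compounds were serially diluted in PBS at twice the final concentration, mixed with an equal volume of cells, and incubated 1 h at 37 °C. After centrifugation (1000 g, 4 °C, 10 min), hemoglobin in the supernatant was read at 570 nm. Percent hemolysis was scaled between PBS (0%) and 0.1% Triton X-100 (100%).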

For data set [11], the system named is Escherichia coli. Put plainly: Potentiation of rifampicin-induced antibacterial activity against Escherichia coli 107115 assessed as fold reduction in rifampicin MIC at 4.1 uM incubated for 18 hrs by broth dilution method. The data set is classed as functional. The method in brief:
as §2

In data set [12] the test system is Acinetobacter baumannii. Put plainly: Antimicrobial activity against multidrug-resistant Acinetobacter baumannii AB92247 incubated for 18 hrs by broth dilution method. The data set is classed as functional. The note with it: AB92247, 18 h. The method in brief:
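Broth microdilution per CLSI: overnight cultures set to 0.5 McFarland in saline, diluted 1:50 in Mueller-Hinton broth to a final 5 × 10^5 CFU/mL, added to 2-fold serial dilutions, incubated 18 h at 37 °C; MIC is the lowest concentration without visible turbidity, confirmed at 590 nm.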

Data set [13] has as its system Acinetobacter baumannii. The data set can be described thus: Potentiation of rifampicin-induced antibacterial activity against multidrug-resistant Acinetobacter baumannii AB110193 assessed as fold reduction in rifampicin MIC at 4.1 uM incubated for 18 hrs by broth dilution method. The data set is classed as functional. The method in brief:
as §1

Data set [14] deals with Escherichia coli. The data set can be described thus: Antimicrobial activity against Escherichia coli 94474 incubated for 18 hrs by broth dilution method. Type of data set: functional. The note with it: Escherichia coli, 94474, 18 h. Summed up:
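CLSI broth microdilution. Overnight cultures were adjusted to 0.5 McFarland in saline, diluted 1:50 in Mueller-Hinton broth, and inoculated at a final 5 × 10^5 CFU/mL. Compounds were tested as 2-fold serial dilutions and incubated 18 h at 37 °C. MIC was the lowest concentration with no visible turbidity, confirmed by absorbance at 590 nm.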

For data set [15], the system named is Escherichia coli. Put plainly: Potentiation of rifampicin-induced antibacterial activity against Escherichia coli 94474 assessed as fold reduction in rifampicin MIC at 4.1 uM incubated for 18 hrs by broth dilution method. Type of data set: functional. Summed up:
as §1

The subject of data set [16] is Pseudomonas aeruginosa. The data set can be described thus: Antimicrobial activity against XDR Pseudomonas aeruginosa isolate PA264 infected in Galleria mellonella larvae assessed as survival rate at 25 mg/kg co-administered with 25 mg/kg rifampicin at 2 hrs post-inoculation measured after 24 hrs relative to control. Type of data set: functional. The method in brief:
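G. mellonella larvae were injected with ~5 CFU of P. aeruginosa PA264 (10 µL of 5 × 10^2 CFU/mL in PBS) and held 2 h at 37 °C. A single 10 µL injection followed: monotherapy or rifampicin + compound (25+25, 50+50 or 75+75 mg/kg), with PBS as control. Larvae kept at 37 °C were scored every 6 h to 24 h; dead = no response to touch. n = 30 (two runs of 15); Kaplan-Meier.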

Data set [17] relates to Pseudomonas aeruginosa. Put plainly: Potentiation of rifampicin-induced antibacterial activity against MDR/XDR Pseudomonas aeruginosa isolate 91433 devoid of GyrA T83I mutant assessed as fold reduction in rifampicin MIC at 9 uM incubated for 18 hrs by broth microdilution method. Type of data set: functional. The method in brief:
as §1

Data set [18] deals with Pseudomonas aeruginosa. The data set can be described thus: Potentiation of ciprofloxacin-induced antibacterial activity against MDR/XDR Pseudomonas aeruginosa isolate PA260-97103 harboring GyrA T83I mutant assessed as fold reduction in ciprofloxacin MIC at 9 uM incubated for 18 hrs by broth microdilution method. Type of data set: functional.
The test system of data set [19] is Pseudomonas aeruginosa. The data set can be described thus: Potentiation of ciprofloxacin-induced antibacterial activity against MDR/XDR Pseudomonas aeruginosa isolate 101885 harboring GyrA T83I mutant assessed as fold reduction in ciprofloxacin MIC at 9 uM incubated for 18 hrs by broth microdilution method. The data set is classed as functional.
For data set [20], the system named is Pseudomonas aeruginosa. Put plainly: Potentiation of minocycline-induced antibacterial activity against wild type Pseudomonas aeruginosa PAO1 assessed as fold reduction in minocycline MIC at 9 uM incubated for 18 hrs by broth microdilution method. The data set is classed as functional. The method in brief:
as §1

The subject of data set [21] is Pseudomonas aeruginosa. Put plainly: Potentiation of ciprofloxacin-induced antibacterial activity against MDR/XDR Pseudomonas aeruginosa isolate 101243 devoid of GyrA T83I mutant assessed as fold reduction in ciprofloxacin MIC at 9 uM incubated for 18 hrs by broth microdilution method. Type of data set: functional.

For `COc1c(N2C[C@@H]3CCCN(CCCCCCCCCCCCO[C@@H]4[C@@H](O)[C@H](N)C[C@H](N)[C@H]4O[C@H]4O[C@H](CN)[C@@H](O)C[C@H]4N)[C@@H]3C2)c(F)cc2c(=O)c(C(=O)O)cn(C3CC3)c12.Cl.Cl.Cl.Cl.Cl`, the “fold change (FC)” value was 512 in the data set with Pseudomonas aeruginosa [1]; “>=1024” in the data set with Klebsiella pneumoniae [2]; 8 in the data set with Pseudomonas aeruginosa [4]; 16 with Klebsiella pneumoniae [6]; “>=128” with Enterobacter cloacae. The results for the “fractional inhibitory concentration index (FICI)” value with Acinetobacter baumannii [3], in the data set with Acinetobacter baumannii [7] and in the data set with Acinetobacter baumannii [8] were 0.031 - 0.047, greater than 1 and greater than 1, respectively. Further, the MIC80 in the data set on Pseudomonas aeruginosa [5] and with Pseudomonas aeruginosa [9] was 1 µg/mL in each case.
As for `Cl.Cl.Cl.Cl.Cl.NC[C@H]1O[C@H](O[C@H]2[C@H](OCCCCCCCCCCCCN3CCN(c4cc5c(cc4F)c(=O)c(C(=O)O)cn5C4CC4)CC3)[C@@H](O)[C@H](N)C[C@@H]2N)[C@H](N)C[C@@H]1O`, the hemolysis at 1 h, 512 ug/ml in data set [10] was less than 10%. Also, the “fold change (FC)” value in the data set on Escherichia coli [11] was “>=256”; in the data set on Acinetobacter baumannii [13], 64; in the data set with Escherichia coli [15], 256. In addition, the MIC is 128 µg/mL in the data set with Acinetobacter baumannii [12] and greater than 128 µg/mL with Escherichia coli [14]. For the same compound, the survival at 25 mg/kg with Pseudomonas aeruginosa [16] was determined as 13%.
In the case of `Cl.Cl.Cl.Cl.Cl.Cl.NC[C@H]1O[C@H](O[C@H]2[C@H](OCCCCCCCCCCN3CCN(Cc4cccc5ccccc45)CC3)[C@@H](O)[C@H](N)C[C@@H]2N)[C@H](N)C[C@@H]1O`, the “fold change (FC)” value in the data set with Pseudomonas aeruginosa [17] amounted to 4; in the data set on Pseudomonas aeruginosa [18] it was 8; with Pseudomonas aeruginosa [19] it was 8; in the data set on Pseudomonas aeruginosa [20], 16; in the data set with Pseudomonas aeruginosa [21], 4.

The record behind these values is ChEMBL document CHEMBL4354800, “Amphiphilic nebramine-based hybrids Rescue legacy antibiotics from intrinsic resistance in multidrug-resistant Gram-negative bacilli” (Eur J Med Chem, 2019).
